Results taken from ChEMBL document CHEMBL3108666, “Cytotoxic and protein kinase inhibiting nakijiquinones and nakijiquinols from the sponge Dactylospongia metachromia” (J Nat Prod, 2014).
Activity calls are given as the source filed them. The rule behind the calls is not given here.

Key:
[1] = target: T1, Insulin-like growth factor 1 receptor (Homo sapiens, UniProt P08069); test: Inhibition of recombinant IGF1R (unknown origin) using Poly (Glu,Tyr) 4:1 as substrate assessed as incorporation of [gamma-33P]-ATP into substrate at 10 uM by radiometric assay
Outline: (§1)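 Radiometric 33PanQinase format: recombinant kinase incubated with [γ-33P]ATP plus unlabeled ATP and kinase substrate; substrate-incorporated label measured by FlashPlate counting; compounds screened at 10 μM each across a 16-kinase panel.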

[2] = target: T2, Focal adhesion kinase 1 (Homo sapiens, UniProt Q05397); test: Inhibition of recombinant FAK (unknown origin) assessed as incorporation of [gamma-33P]-ATP into substrate at 10 uM by radiometric assay; outline: as §1
[3] = target: T3, ALK tyrosine kinase receptor (Homo sapiens, UniProt Q9UM73); test: Inhibition of recombinant ALK (unknown origin) assessed as incorporation of [gamma-33P]-ATP into substrate at 10 uM by radiometric assay; outline: as §1
[4] = system: L5178Y; test: Cytotoxicity against mouse L5178Y cells assessed as growth inhibition by MTT assay; assay type: functional, cell-based
Outline: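 L5178Y mouse lymphoma cells; MTT microculture tetrazolium read-out, compared with untreated controls; media with 0.1% EGMME-DMSO as negative control; three independent experiments, each in triplicate.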

[5] = target: T4, Vascular endothelial growth factor receptor 2 (Homo sapiens, UniProt P35968); test: Inhibition of recombinant VEGFR2 (unknown origin) using poly(Glu,Tyr)4:1 as substrate assessed as incorporation of [gamma-33P]-ATP into substrate by radiometric assay; outline: as §1
T4 sequence (P35968 whole entry): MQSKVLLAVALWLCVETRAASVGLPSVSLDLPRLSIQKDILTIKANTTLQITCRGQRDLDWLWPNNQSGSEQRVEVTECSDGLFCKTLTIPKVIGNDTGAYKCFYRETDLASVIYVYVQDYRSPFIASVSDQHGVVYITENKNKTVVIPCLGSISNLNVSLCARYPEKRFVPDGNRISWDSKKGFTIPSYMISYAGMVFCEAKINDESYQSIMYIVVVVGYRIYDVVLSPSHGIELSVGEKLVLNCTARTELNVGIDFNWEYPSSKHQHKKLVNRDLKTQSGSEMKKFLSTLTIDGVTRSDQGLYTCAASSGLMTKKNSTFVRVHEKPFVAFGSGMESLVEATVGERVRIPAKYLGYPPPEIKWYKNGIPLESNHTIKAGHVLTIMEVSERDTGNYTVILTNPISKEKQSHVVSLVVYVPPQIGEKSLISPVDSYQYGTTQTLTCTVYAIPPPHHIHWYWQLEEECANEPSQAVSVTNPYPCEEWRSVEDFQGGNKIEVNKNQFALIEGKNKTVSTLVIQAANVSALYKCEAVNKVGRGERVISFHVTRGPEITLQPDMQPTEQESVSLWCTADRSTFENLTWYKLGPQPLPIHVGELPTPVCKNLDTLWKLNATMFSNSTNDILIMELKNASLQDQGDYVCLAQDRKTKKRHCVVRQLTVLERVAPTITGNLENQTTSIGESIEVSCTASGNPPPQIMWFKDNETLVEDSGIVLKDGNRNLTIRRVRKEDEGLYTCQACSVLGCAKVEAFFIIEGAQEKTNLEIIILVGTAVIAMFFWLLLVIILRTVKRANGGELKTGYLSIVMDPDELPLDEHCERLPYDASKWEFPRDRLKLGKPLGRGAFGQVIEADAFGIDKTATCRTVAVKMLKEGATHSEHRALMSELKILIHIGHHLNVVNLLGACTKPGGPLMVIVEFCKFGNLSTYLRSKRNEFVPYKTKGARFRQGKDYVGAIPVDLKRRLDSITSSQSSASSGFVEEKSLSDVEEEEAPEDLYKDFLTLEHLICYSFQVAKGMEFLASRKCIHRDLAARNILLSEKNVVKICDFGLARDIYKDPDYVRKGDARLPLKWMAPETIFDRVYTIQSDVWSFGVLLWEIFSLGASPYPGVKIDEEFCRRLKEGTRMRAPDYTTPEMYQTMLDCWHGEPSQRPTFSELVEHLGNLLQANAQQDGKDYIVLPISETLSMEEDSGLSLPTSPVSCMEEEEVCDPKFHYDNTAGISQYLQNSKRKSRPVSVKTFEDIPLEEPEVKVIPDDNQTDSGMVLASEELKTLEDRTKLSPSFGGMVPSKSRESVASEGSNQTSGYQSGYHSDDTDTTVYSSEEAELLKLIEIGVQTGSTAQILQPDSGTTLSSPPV

[6] = target: T5, Proto-oncogene tyrosine-protein kinase Src (Homo sapiens, UniProt P12931); test: Inhibition of recombinant SRC (unknown origin) using casein as substrate assessed as incorporation of [gamma-33P]-ATP into substrate by radiometric assay
[7] = target: Serine/threonine-protein kinase N1 (Homo sapiens, UniProt Q16512); test: Inhibition of recombinant PRK1 (unknown origin) using casein as substrate assessed as incorporation of [gamma-33P]-ATP into substrate by radiometric assay; outline: as §1
[8] = target: Serine/threonine-protein kinase PLK1 (Homo sapiens, UniProt P53350); test: Inhibition of recombinant PLK1 (unknown origin) using casein as substrate assessed as incorporation of [gamma-33P]-ATP into substrate by radiometric assay
Chain of Serine/threonine-protein kinase PLK1 (P53350 whole entry): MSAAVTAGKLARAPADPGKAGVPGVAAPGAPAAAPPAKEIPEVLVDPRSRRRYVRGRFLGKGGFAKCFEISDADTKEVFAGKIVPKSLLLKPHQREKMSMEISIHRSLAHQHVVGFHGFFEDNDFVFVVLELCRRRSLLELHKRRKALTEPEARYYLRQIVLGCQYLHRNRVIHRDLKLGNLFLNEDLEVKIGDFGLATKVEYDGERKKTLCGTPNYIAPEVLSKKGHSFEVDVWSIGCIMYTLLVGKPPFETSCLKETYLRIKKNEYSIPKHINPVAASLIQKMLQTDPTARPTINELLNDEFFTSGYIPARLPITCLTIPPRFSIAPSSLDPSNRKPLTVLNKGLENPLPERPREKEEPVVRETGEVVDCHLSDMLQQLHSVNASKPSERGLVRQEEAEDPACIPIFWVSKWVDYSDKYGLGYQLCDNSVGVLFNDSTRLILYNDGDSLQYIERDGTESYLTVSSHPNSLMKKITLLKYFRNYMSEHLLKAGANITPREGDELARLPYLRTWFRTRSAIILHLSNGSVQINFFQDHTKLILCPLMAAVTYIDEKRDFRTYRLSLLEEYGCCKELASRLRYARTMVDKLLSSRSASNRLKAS

[9] = target: Serine/threonine-protein kinase pim-1 (Homo sapiens, UniProt P11309); test: Inhibition of recombinant PIM1 (unknown origin) assessed as incorporation of [gamma-33P]-ATP into substrate by radiometric assay; outline: as §1
[10] = target: Serine/threonine-protein kinase Nek6 (Homo sapiens, UniProt Q9HC98); test: Inhibition of recombinant NEK6 (unknown origin) assessed as incorporation of [gamma-33P]-ATP into substrate by radiometric assay; outline: as §1
[11] = target: T6, Serine/threonine-protein kinase Nek2 (Homo sapiens, UniProt P51955); test: Inhibition of recombinant NEK2 (unknown origin) assessed as incorporation of [gamma-33P]-ATP into substrate by radiometric assay
T6 sequence (P51955 whole entry): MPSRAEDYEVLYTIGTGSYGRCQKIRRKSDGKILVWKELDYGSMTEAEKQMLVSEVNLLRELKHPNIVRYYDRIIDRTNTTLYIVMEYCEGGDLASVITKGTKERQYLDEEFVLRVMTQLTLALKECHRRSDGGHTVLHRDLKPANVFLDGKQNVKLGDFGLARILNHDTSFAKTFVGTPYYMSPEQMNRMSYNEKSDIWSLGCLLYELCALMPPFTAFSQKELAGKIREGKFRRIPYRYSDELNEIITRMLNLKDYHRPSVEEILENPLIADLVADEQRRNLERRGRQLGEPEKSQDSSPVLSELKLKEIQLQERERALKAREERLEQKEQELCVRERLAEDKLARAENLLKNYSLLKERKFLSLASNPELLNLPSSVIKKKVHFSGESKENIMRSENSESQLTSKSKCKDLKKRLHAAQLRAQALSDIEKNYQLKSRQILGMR

[12] = target: Hepatocyte growth factor receptor (Homo sapiens, UniProt P08581); test: Inhibition of wild type MET (unknown origin) assessed as incorporation of [gamma-33P]-ATP into substrate by radiometric assay
Chain of Hepatocyte growth factor receptor (P08581 whole entry): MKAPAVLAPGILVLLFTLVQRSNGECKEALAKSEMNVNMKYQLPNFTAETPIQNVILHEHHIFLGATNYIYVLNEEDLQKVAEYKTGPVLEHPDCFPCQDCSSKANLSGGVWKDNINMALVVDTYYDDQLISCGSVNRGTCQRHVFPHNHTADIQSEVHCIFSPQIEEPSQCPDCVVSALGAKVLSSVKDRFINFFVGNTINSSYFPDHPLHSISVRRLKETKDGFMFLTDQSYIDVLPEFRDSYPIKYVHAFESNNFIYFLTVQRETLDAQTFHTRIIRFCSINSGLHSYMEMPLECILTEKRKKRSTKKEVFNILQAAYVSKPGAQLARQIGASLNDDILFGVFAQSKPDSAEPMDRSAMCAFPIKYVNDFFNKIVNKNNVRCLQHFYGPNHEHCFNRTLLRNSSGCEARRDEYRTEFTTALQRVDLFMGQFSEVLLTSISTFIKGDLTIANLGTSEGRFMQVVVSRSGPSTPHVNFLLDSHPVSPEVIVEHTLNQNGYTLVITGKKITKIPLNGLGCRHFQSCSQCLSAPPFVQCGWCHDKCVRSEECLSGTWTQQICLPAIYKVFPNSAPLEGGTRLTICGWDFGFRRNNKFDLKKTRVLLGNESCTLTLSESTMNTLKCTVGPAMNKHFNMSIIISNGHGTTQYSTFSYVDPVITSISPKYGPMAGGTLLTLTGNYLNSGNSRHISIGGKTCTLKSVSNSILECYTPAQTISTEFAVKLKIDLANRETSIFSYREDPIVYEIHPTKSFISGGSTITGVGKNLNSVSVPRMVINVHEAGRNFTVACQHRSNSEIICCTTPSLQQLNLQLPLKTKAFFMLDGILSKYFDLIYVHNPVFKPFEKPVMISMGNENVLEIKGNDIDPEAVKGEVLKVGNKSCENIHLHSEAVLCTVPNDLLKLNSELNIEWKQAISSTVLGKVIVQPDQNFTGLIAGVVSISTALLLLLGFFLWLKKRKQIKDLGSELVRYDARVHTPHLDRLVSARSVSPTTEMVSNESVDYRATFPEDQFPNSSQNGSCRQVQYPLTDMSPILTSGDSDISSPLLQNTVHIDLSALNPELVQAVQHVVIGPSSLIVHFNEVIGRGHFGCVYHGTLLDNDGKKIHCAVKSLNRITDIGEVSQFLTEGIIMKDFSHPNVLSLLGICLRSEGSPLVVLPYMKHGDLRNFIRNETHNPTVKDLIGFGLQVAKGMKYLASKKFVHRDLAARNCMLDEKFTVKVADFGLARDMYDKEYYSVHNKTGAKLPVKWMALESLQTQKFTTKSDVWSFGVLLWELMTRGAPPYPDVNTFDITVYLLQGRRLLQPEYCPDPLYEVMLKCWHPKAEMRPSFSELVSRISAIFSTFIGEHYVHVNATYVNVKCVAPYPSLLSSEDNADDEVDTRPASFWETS

[13] = target: Dual specificity mitogen-activated protein kinase kinase 1 (Homo sapiens, UniProt Q02750); test: Inhibition of wild type MEK1 (unknown origin) assessed as incorporation of [gamma-33P]-ATP into substrate by radiometric assay
[14] = target: T1, Insulin-like growth factor 1 receptor; test: Inhibition of recombinant IGF1R (unknown origin) using Poly (Glu,Tyr) 4:1 as substrate assessed as incorporation of [gamma-33P]-ATP into substrate by radiometric assay
[15] = target: T2, Focal adhesion kinase 1; test: Inhibition of recombinant FAK (unknown origin) assessed as incorporation of [gamma-33P]-ATP into substrate by radiometric assay; outline: as §1
Target sequence in this assay (Q05397 whole entry): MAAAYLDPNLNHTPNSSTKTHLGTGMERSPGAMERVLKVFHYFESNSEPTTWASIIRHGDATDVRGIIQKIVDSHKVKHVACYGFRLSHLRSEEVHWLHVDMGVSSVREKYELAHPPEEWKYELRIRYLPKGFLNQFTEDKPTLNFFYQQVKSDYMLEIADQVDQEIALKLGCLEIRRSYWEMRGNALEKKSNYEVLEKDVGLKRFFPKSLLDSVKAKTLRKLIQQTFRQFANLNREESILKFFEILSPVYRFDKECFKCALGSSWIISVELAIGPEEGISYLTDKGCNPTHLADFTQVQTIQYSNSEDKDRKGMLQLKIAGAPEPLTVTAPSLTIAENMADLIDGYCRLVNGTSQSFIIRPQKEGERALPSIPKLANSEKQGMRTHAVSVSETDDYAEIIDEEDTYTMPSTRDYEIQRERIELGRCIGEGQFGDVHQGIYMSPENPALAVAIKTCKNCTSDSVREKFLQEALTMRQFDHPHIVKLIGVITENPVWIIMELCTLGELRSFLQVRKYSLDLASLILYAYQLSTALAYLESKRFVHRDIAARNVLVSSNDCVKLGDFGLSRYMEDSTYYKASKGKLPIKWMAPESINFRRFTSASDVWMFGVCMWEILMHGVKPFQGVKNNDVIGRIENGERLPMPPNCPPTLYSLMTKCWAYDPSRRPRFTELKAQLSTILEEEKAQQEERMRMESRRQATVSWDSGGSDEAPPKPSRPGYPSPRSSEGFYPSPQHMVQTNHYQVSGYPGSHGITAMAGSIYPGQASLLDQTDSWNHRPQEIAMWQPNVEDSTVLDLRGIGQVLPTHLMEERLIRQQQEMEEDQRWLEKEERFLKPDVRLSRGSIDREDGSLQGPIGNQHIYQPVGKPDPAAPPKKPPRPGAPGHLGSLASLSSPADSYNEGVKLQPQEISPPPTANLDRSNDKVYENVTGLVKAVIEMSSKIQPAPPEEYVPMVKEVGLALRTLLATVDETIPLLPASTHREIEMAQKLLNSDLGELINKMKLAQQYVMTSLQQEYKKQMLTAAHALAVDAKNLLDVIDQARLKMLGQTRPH

[16] = target: T7, Tyrosine-protein kinase receptor UFO (Homo sapiens, UniProt P30530); test: Inhibition of recombinant AXL (unknown origin) assessed as incorporation of [gamma-33P]-ATP into substrate by radiometric assay
T7 sequence (P30530 whole entry): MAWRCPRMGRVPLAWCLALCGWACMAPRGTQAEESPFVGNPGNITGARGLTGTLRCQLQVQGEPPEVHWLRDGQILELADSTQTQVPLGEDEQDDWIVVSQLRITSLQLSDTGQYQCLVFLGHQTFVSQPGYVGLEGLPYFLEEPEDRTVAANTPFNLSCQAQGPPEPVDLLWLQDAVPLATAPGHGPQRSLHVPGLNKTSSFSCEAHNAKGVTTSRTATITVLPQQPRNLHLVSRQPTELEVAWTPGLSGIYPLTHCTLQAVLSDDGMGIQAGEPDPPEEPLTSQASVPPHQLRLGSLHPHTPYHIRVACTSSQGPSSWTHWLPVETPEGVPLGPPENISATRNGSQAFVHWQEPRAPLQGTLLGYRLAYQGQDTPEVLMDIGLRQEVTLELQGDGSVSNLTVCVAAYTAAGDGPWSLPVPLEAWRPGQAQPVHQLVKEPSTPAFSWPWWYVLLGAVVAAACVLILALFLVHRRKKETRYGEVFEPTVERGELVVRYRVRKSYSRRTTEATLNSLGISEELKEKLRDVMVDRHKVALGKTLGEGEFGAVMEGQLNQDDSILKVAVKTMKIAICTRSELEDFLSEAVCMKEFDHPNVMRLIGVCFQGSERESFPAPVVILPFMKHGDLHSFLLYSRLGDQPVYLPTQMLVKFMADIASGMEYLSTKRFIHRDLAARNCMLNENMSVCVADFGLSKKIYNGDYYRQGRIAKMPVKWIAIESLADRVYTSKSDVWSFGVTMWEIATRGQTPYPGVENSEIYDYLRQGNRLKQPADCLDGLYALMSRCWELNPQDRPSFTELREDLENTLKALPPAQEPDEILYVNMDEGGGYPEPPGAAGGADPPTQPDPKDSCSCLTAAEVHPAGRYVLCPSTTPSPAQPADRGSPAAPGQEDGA

[17] = target: Aurora kinase B (Homo sapiens, UniProt Q96GD4); test: Inhibition of recombinant aurora kinase B (unknown origin) using tetra(LRRWSLG) as substrate assessed as incorporation of [gamma-33P]-ATP into substrate by radiometric assay
[18] = target: T8, NUAK family SNF1-like kinase 1 (Homo sapiens, UniProt O60285); test: Inhibition of recombinant ARK5 (unknown origin) assessed as incorporation of [gamma-33P]-ATP into substrate by radiometric assay; outline: as §1
T8 sequence (O60285 whole entry): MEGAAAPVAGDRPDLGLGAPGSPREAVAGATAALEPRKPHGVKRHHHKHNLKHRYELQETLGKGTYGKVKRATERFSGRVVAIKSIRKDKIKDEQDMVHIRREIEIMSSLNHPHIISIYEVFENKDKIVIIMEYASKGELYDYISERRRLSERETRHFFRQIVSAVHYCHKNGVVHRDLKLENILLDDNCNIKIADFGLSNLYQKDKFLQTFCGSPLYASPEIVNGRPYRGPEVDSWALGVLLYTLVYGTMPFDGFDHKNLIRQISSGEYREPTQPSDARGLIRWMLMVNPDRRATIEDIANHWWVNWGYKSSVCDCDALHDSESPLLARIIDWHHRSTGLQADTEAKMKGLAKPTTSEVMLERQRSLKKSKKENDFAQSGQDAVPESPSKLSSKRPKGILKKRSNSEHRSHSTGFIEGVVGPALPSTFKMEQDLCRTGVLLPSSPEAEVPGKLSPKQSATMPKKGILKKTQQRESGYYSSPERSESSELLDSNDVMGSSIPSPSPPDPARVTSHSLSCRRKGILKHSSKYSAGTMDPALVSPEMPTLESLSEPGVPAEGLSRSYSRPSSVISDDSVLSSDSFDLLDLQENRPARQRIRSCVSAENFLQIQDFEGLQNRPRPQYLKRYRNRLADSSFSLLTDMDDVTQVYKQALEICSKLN

[19] = target: T3, ALK tyrosine kinase receptor; test: Inhibition of recombinant ALK (unknown origin) assessed as incorporation of [gamma-33P]-ATP into substrate by radiometric assay
[20] = target: RAC-alpha serine/threonine-protein kinase (Homo sapiens, UniProt P31749); test: Inhibition of recombinant AKT1 (unknown origin) using GSK3 (14 to 27) as substrate assessed as incorporation of [gamma-33P]-ATP into substrate by radiometric assay; outline: as §1
Chain of RAC-alpha serine/threonine-protein kinase (P31749 whole entry): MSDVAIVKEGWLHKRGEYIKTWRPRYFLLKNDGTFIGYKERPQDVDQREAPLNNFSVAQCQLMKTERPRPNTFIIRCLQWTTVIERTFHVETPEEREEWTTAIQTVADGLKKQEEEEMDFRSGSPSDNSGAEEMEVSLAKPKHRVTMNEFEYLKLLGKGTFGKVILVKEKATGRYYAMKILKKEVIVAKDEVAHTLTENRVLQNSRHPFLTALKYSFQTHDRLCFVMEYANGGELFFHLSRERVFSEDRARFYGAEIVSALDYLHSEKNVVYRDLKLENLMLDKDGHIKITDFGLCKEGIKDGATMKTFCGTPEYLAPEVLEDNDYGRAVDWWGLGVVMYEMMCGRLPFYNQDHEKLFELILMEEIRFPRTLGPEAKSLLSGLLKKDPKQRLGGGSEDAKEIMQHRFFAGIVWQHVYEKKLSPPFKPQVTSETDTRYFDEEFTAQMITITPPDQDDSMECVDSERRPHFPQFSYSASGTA

[21] = target: T4, Vascular endothelial growth factor receptor 2; test: Inhibition of recombinant VEGFR2 (unknown origin) using poly(Glu,Tyr)4:1 as substrate assessed as incorporation of [gamma-33P]-ATP into substrate at 10 uM by radiometric assay; outline: as §1
[22] = target: T5, Proto-oncogene tyrosine-protein kinase Src; test: Inhibition of recombinant SRC (unknown origin) using casein as substrate assessed as incorporation of [gamma-33P]-ATP into substrate at 10 uM by radiometric assay; outline: as §1

inhibition [1]	inhibition [2]	inhibition [3]	IC50 [5]	IC50 [6]	IC50 [7]	IC50 [8]	IC50 [9]	IC50 [10]	IC50 [11]	IC50 [12]	IC50 [13]	IC50 [14]	IC50 [15]	IC50 [16]	IC50 [17]	IC50 [18]	inhibition [21]	inhibition [22]	SMILES	IC50 [4]	also measured
Active	Active	Active																	CC1=CCC[C@H]2[C@](C)(Cc3c4oc(C)nc4cc4nc(C)oc34)[C@@H](C)CC[C@@]12C	> 10 µM	
			2.22 µM	2.2 µM	> 100 µM	100 µM	62.6 µM	90.8 µM	29.9 µM	40.3 µM	> 100 µM	1.94 µM	3.03 µM	> 100 µM	61 µM	> 100 µM			CC1=CCC[C@H]2[C@](C)(CC3=C(O)C(=O)C=C(NCCC(C)C)C3=O)[C@@H](C)CC[C@@]12C	1.3 µM	IC50 [19]: 0.97 µM; IC50 [20]: 73.2 µM
Active	Active	Active															Active	Active	CC1=CCC[C@H]2[C@](C)(CC3=C(O)C(=O)C=C(NCCc4c[nH]c5ccccc45)C3=O)[C@@H](C)CC[C@@]12C	3.7 µM	
Active	Active	Active															Active	Active	CC1=CCC[C@H]2[C@](C)(CC3=C(O)C(=O)C=C(NCCc4ccc(O)cc4)C3=O)[C@@H](C)CC[C@@]12C	1.7 µM	
			4.81 µM	8.62 µM	> 100 µM	21.7 µM	20.3 µM	7.72 µM	14.7 µM	3.12 µM	> 100 µM	11.8 µM	4.56 µM	13.1 µM	3.89 µM	29.4 µM			COC(=O)c1cc(O)c(O)c(C[C@]2(C)[C@@H](C)CC[C@@]3(C)C(C)=CCC[C@@H]23)c1	> 10 µM	IC50 [19]: 2.19 µM; IC50 [20]: 48.4 µM
Active	Active	Active															Active	Active	CC1=CCC[C@H]2[C@](C)(CC3=C(O)C(=O)C=C(NCCc4ccccc4)C3=O)[C@@H](C)CC[C@@]12C	1.1 µM	
Active	Active	Active															Active	Active	CSCCCNC1=CC(=O)C(O)=C(C[C@]2(C)[C@@H](C)CC[C@@]3(C)C(C)=CCC[C@@H]23)C1=O	1.8 µM	
			3.66 µM	19.7 µM	> 100 µM	> 100 µM	> 100 µM	> 100 µM	> 100 µM	> 100 µM	> 100 µM	3.31 µM	7.78 µM	14.7 µM	> 100 µM	> 100 µM			COc1cc2nc(C)oc2c(C[C@]2(C)[C@@H](C)CC[C@@]3(C)C(C)=CCC[C@@H]23)c1O	> 10 µM	IC50 [19]: 3.38 µM; IC50 [20]: > 100 µM
